According to ChEMBL document CHEMBL1134517, “Amphiphilic anionic analogues of galactosylceramide: synthesis, anti-HIV-1 activity, and gp120 binding” (J Med Chem, 2001):

Columns and labels:
Settings in all cases: Homo sapiens
CEM-SS [1] = assay: Cytotoxicity was evaluated in vitro on CEM-SS cells; type: functional
MT4 [2] = assay: Anti-HIV-1 activity evaluated in vitro on MT-4 cells; type: functional, cell-based
How it was run: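 MT4 cells (RPMI, 10% fetal calf serum) infected with HIV-1 IIIB at a dose killing 90% of cells by day 5. Compounds in DPBS added after viral adsorption. Protection from the viral cytopathic effect read by MTT viability assay. IC50 derived from curves of protection percentage against drug concentration.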

MT4 [3] = assay: Cytotoxicity was evaluated in vitro on MT-4 cells; type: functional
How it was run: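 Uninfected MT4 cells incubated 5 days at 37 °C with various concentrations of galactolipid in DPBS. Proliferation and viability read by colorimetric MTT assay.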

CEM-SS [4] = assay: Anti-HIV-1 activity evaluated in vitro on CEM-SS cells; type: functional, cell-based
How it was run: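 CEM-SS cells (RPMI, 10% fetal calf serum) infected with HIV-1 LAI grown in CEM-SS cells. Galactolipids in DPBS (or as phospholipid/cholesterol liposomes) added after viral adsorption. After 5 days, reverse transcriptase activity in supernatant measured, and inhibition calculated against untreated infected cells. IC50 taken from median-effect plot of dose-effect data. Triplicate per concentration, experiment repeated twice.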

With `O=C(O)CCCCCCCCCCC(=O)N(CCCCCCCC(F)(F)C(F)(F)C(F)(F)C(F)(F)C(F)(F)C(F)(F)C(F)(F)C(F)(F)F)CCO[C@@H]1O[C@H](CO)[C@H](O)[C@H](O)[C@H]1O` the CC50 (CEM-SS [1]) was greater than 18 µM, the IC50 (MT4 [2]) was greater than 18 µM and the CC50 (MT4 [3]) was greater than 18 µM. The IC50 (CEM-SS [4]) was greater than 18 µM.
Work on `CCCCCCCCCCCCCC(=O)NC(CO[C@@H]1O[C@H](CO)[C@H](O)[C@H](O)[C@H]1O)C(=O)NCCO` (stereo not given in full) yielded a CC50 (CEM-SS [1]) greater than 100 µM, an IC50 (MT4 [2]) greater than 100 µM and a CC50 (MT4 [3]) greater than 100 µM. It also gave an IC50 (CEM-SS [4]) greater than 100 µM.
In the case of `CCCCCCCCCCCCCCNC(=O)C(CO[C@@H]1O[C@H](CO)[C@H](O)[C@H](O)[C@H]1O)NP(=O)(O)OC` (stereo not given in full), the CC50 (CEM-SS [1]) is reported as greater than 100 µM, the IC50 (MT4 [2]) is reported as greater than 100 µM and the CC50 (MT4 [3]) is reported as greater than 100 µM. The IC50 (CEM-SS [4]) was greater than 100 µM.
`CCCCCCCCCCCCCC(=O)NC(CO[C@@H]1O[C@H](CO)[C@H](O)[C@H](O)[C@H]1O)C(=O)O` (stereo not given in full) showed a CC50 (CEM-SS [1]) greater than 100 µM, an IC50 (MT4 [2]) greater than 100 µM and a CC50 (MT4 [3]) greater than 100 µM. The IC50 (CEM-SS [4]) was 20 µM.
`CCCCCCCCCCCCCC(=O)NCC(NC(=O)CCCCCCCCCCCCC)C(=O)NCCNC(=O)C(O)C(O)C(O[C@@H]1O[C@H](CO)[C@H](O)[C@H](O)[C@H]1O)C(O)CO` (stereo not given in full) gave a CC50 (CEM-SS [1]) greater than 100 µM, an IC50 (MT4 [2]) greater than 100 µM and a CC50 (MT4 [3]) greater than 100 µM. It also gave an IC50 (CEM-SS [4]) greater than 100 µM.
Compound `CCCCCCCCCCCCCCNC(=O)C(N)CO[C@@H]1O[C@H](CO)[C@H](O)[C@H](O)[C@H]1O` (stereo not given in full) has an IC50 (CEM-SS [4]) of 60 µM.
With `CCCCCCCCCCCCCC(=O)NC(CO[C@@H]1O[C@H](CO)[C@H](O)[C@H](O)[C@H]1O)C(=O)NCCOS(=O)(=O)O` (stereo not given in full) the CC50 (CEM-SS [1]) was greater than 100 µM, the IC50 (MT4 [2]) was 20 µM and the CC50 (MT4 [3]) was greater than 100 µM. It also gave an IC50 (CEM-SS [4]) of 10 µM.
`CCCCCCCCCCCCCCNC(=O)C(CO[C@@H]1O[C@H](CO)[C@H](O)[C@H](O)[C@H]1O)NC(=O)CCCCCCCCCCC(=O)O` (stereo not given in full) gave a CC50 (CEM-SS [1]) greater than 100 µM, an IC50 (MT4 [2]) greater than 100 µM and a CC50 (MT4 [3]) greater than 100 µM. For the same compound, the IC50 (CEM-SS [4]) was greater than 100 µM.
`CCCCCCCCCCCCCC(=O)NCC(NC(=O)CCCCCCCCCCCCC)C(=O)NCCN(CCNC(=O)C(O)C(O)C(O[C@@H]1O[C@H](CO)[C@H](O)[C@H](O)C1O)C(O)CO)CCNC(=O)C(O)C(O)C(O[C@@H]1O[C@H](CO)[C@H](O)[C@H](O)[C@H]1O)C(O)CO` (stereo not given in full) gave a CC50 (CEM-SS [1]) of 44 µM, an IC50 (MT4 [2]) of 33 µM and a CC50 (MT4 [3]) of 38 µM. It also gave an IC50 (CEM-SS [4]) of 32 µM.
Compound `CCCCCCCCCCCCCCNC(=O)C(CO[C@@H]1O[C@H](CO)[C@H](O)[C@H](O)[C@H]1O)NC(=O)CCC(=O)NCCS(=O)(=O)O` (stereo not given in full) has a CC50 (CEM-SS [1]) greater than 100 µM, an IC50 (MT4 [2]) greater than 100 µM and a CC50 (MT4 [3]) greater than 100 µM. It also gave an IC50 (CEM-SS [4]) of 50 µM.
Work on `CCCCCCCCCCCCCCNC(=O)C(CO[C@@H]1O[C@H](CO)[C@H](O)[C@H](O)[C@H]1O)NC(=O)CCC(=O)O` (stereo not given in full) yielded a CC50 (CEM-SS [1]) greater than 100 µM, an IC50 (MT4 [2]) greater than 100 µM and a CC50 (MT4 [3]) greater than 100 µM. The IC50 (CEM-SS [4]) was greater than 100 µM.
`O=C(O)CCCCCCCCCCCNC(=O)C(CO[C@@H]1O[C@H](CO)[C@H](O)[C@H](O)[C@H]1O)NC(=O)CCC(=O)O` (stereo not given in full) was tested, and the CC50 (CEM-SS [1]) was greater than 100 µM, the IC50 (MT4 [2]) was greater than 100 µM and the CC50 (MT4 [3]) was greater than 100 µM. The IC50 (CEM-SS [4]) was greater than 100 µM.
`NC(CO[C@@H]1O[C@H](CO)[C@H](O)[C@H](O)[C@H]1O)C(=O)NCCCCCCCCCCCC(=O)O` (stereo not given in full) showed a CC50 (CEM-SS [1]) greater than 100 µM, an IC50 (MT4 [2]) greater than 100 µM and a CC50 (MT4 [3]) greater than 100 µM. It also gave an IC50 (CEM-SS [4]) greater than 100 µM.
In the case of `NC(CO[C@@H]1O[C@H](CO)[C@H](O)[C@H](O)[C@H]1O)C(=O)NCCCCCCCCCCCC(F)(F)C(F)(F)C(F)(F)C(F)(F)C(F)(F)C(F)(F)F` (stereo not given in full), the IC50 (CEM-SS [4]) is reported as 40 µM.
